Source: ChEMBL document CHEMBL1821575, “A novel amino-benzosuberone derivative is a picomolar inhibitor of mammalian aminopeptidase N/CD13” (Bioorg Med Chem, 2011)

Tests used:
Aminopeptidase N = target: T1, Aminopeptidase N (Sus scrofa, UniProt P15145); assay: Inhibition of porcine kidney APN using L-leucine-p-nitroanilide as substrate after 30 mins by Dixon plot analysis
T1 sequence (P15145 whole entry): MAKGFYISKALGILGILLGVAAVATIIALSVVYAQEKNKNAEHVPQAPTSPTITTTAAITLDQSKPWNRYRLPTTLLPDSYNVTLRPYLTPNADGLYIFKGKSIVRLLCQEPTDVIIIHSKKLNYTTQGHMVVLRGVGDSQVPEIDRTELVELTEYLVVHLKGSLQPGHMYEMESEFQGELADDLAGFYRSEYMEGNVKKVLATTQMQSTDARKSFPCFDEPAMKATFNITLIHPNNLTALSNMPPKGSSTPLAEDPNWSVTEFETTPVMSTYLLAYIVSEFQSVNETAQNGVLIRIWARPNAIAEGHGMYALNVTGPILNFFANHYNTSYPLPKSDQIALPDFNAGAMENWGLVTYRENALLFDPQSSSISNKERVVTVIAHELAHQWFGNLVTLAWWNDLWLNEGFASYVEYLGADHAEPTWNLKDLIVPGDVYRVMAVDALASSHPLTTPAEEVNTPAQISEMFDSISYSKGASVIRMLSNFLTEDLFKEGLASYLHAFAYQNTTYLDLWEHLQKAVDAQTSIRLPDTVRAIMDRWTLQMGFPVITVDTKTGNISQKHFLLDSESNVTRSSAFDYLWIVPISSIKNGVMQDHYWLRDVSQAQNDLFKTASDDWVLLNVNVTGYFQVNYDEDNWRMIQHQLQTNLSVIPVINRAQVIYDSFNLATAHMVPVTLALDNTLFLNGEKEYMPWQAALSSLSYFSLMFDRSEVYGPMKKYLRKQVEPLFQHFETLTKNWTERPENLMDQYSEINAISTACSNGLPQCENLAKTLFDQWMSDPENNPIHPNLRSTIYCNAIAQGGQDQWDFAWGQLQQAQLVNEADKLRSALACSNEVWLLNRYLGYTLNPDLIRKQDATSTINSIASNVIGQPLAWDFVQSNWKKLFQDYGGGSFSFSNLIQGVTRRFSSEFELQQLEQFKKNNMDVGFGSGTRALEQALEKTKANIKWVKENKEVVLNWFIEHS

Cytosol aminopeptidase = target: T2, Cytosol aminopeptidase (Bos taurus, UniProt P00727); assay: Inhibition of bovine kidney cytosolic leucine aminopeptidase using L-leucine-p-nitroanilide as substrate after 30 mins by Dixon plot analysis
T2 sequence (P00727 whole entry): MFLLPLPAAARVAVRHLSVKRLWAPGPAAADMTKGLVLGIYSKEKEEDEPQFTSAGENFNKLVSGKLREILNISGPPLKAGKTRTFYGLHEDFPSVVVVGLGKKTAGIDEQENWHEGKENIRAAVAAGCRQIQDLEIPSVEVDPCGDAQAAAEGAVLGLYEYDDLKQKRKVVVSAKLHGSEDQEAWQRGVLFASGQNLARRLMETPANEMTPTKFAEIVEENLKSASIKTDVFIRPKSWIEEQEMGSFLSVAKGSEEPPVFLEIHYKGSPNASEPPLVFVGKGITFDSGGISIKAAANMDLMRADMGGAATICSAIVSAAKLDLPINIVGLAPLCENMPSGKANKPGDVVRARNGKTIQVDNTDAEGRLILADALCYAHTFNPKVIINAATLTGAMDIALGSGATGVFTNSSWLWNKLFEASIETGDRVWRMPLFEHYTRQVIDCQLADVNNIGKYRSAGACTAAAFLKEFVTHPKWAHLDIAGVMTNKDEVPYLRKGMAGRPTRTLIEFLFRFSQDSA
Summary of the method: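 Cytosolic leucine aminopeptidase, purified by a published procedure, 20 Units per assay in 0.1 M Tris-HCl, 0.1 mM ZnCl2, 5 mM MnCl2, 1 M KCl, pH 8.0, at 30 °C. […] Ki came from Dixon plots of racemates.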

[1] = target: Bacterial leucyl aminopeptidase (Vibrio proteolyticus, UniProt Q01693); assay: Inhibition of Aeromonas proteolytica aminopeptidase using L-leucine-p-nitroanilide as substrate after 30 mins by Dixon plot analysis
Bacterial leucyl aminopeptidase, sequence (Q01693 whole entry): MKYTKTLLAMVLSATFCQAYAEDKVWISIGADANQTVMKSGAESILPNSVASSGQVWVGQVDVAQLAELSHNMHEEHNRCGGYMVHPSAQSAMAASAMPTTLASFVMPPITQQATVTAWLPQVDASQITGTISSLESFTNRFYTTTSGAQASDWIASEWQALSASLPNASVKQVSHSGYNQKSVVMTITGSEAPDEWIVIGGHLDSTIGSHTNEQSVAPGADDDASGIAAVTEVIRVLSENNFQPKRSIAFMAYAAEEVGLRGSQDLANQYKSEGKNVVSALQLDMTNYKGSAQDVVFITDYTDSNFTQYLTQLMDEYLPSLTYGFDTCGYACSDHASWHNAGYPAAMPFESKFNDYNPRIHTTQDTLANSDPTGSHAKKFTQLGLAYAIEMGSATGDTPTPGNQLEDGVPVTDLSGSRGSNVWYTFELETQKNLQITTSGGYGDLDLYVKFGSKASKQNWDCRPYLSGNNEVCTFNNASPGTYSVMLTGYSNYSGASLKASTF
Summary of the method: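 Commercial Aeromonas proteolytica aminopeptidase, 2 mUnits per assay in 0.05 M Tris-HCl pH 7.5, 30 °C, started by adding enzyme. L-leucine-p-nitroanilide was set at its Km (0.02 mM). Release of p-nitroanilide was read continuously at 405 nm over 30 min for initial velocities. Ki was taken from Dixon plots, with racemic compounds tested up to their solubility limit.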

| Ki (Aminopeptidase N) | Ki (Cytosol aminopeptidase) | Ki [1] | SMILES |
| --- | --- | --- | --- |
| 6 nM | > 100 µM | – | NC1CCc2c(Br)ccc(Br)c2CC1=O (racemic) |
| 70 nM | > 100 µM | > 100 µM | NC1CCc2c(-c3ccccc3)ccc(Br)c2CC1=O (racemic) |
| – | > 100 µM | > 100 µM | NC1CCc2c(Cl)cccc2CC1=O (racemic) |
| 40 nM | 50 µM | > 100 µM | NC1CCc2c(-c3ccccc3)ccc(-c3ccccc3)c2CC1=O (racemic) |
| – | > 100 µM | 900 µM | NC1CCc2ccccc2CC1=O (racemic) |
| – | > 100 µM | > 100 µM | NC1CCc2c(Br)cccc2CC1=O (racemic) |

The next lines start with the compound.

| SMILES | Ki (Aminopeptidase N) | Ki (Cytosol aminopeptidase) | Ki [1] |
| --- | --- | --- | --- |
| NC1CCc2cccc(-c3ccccc3)c2CC1=O (racemic) | – | > 100 µM | 28 µM |
| NC1CCc2c(ccc3ccccc23)CC1=O (racemic) | 40 nM | > 100 µM | > 100 µM |
| NC1CCc2ccc3ccccc3c2CC1=O (racemic) | 100 nM | > 100 µM | > 100 µM |
| NC1CCc2cccc(Br)c2CC1=O (racemic) | – | > 100 µM | 213 µM |
| NC1CCc2c(Br)ccc(-c3ccccc3)c2CC1=O (racemic) | – | 70 µM | 39 µM |
| NC1CCc2c(cccc2-c2ccccc2)CC1=O (racemic) | – | > 100 µM | > 100 µM |
